# Laboratory results published in ChEMBL document CHEMBL1126600, “A trans-platinum complex showing higher antitumor activity than the cis congeners” (J Med Chem, 1993).
# How the values were obtained:
# Format in all cases: functional, cell-based
# Details in all cases: Mus musculus
# P388 [1] = assay: Effect was evaluated by implanting P388/DDP leukemia cells into B6D2F1 mice and treated for 1 day at 193 umol/ Kg dose
# Procedure, shortened: (§1)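 P388 or P388/DDP leukemia cells (10^6/mouse) implanted ip into B6D2F1 mice on day 0; 6 animals/group, 8 untreated controls. Complexes dissolved in water just before use, given ip. Read-out %T/C = median survival time ×100 of treated vs untreated; >125% taken as significant. P388/DDP subline raised in vivo by serial passage with single ip cis-DDP (20 µmol/kg) 2 days after implantation.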
# P388 [2] = assay: Effect was evaluated by implanting P388/DDP leukemia cells into B6D2F1 mice and treated for 1-7 days at 2 umol/ Kg dose; procedure, shortened: as §1
# P388 [3] = assay: Effect was evaluated by implanting P388 cells into B6D2F1 mice and treated for 1-7 days at 2 umol/ Kg dose; procedure, shortened: as §1
# P388 [4] = assay: Inhibitory effect was evaluated on the growth of P388 cells
# Procedure, shortened: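 P388 cells (10^5 cells/mL, exponential growth) exposed to the platinum complexes at increasing concentrations for 1 h at 37 °C, drug removed, then grown 48 h more; cell number and viability counted by trypan blue exclusion. ID50 = 50% growth-inhibitory concentration; five experiments, each in triplicate, mean ± standard deviation.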
# P388 [5] = assay: Effect was evaluated by implanting P388 cells into B6D2F1 mice and treated for 1 day at 26 umol/ Kg dose; procedure, shortened: as §1
# P388 [6] = assay: Effect was evaluated by implanting P388 cells into B6D2F1 mice and treated for 1 day at 193 umol/ Kg dose; procedure, shortened: as §1
Sequence,T/C (P388 [1]) [%],T/C (P388 [2]) [%],T/C (P388 [3]) [%],ID50 (P388 [4]) [µM],T/C (P388 [5]) [%],T/C (P388 [6]) [%]
CISPLATIN,95,90,203,2.05,202,–
TRANSPLATIN,107,–,–,85,–,105
